The values below come from PMC3773367 (Biochemistry, 2010).

Series [1] addresses ThArsA. Briefly: Photoaffinity labelling with increasing 8-azido[γ-32P]ATP. Format: binding. To be noted: read-out: apparent Kd.
The target of another series is K16Q ThArsA. The series is described as above. Format: binding. To be noted: read-out: apparent Kd.
For series [2], the system named is ThArsA. Format: biochemical. As to conditions: read-out: Km for ATP.
Another series concerns the target wild-type ArsA (Escherichia coli, UniProt P08690). To be noted: read-out: Km for ATP.
In a further series the test system is E. coli strain JM109. Description: Arsenite resistance assay. The series is classed as cell-based, Escherichia coli.
Series [3] in a line: ATPase activity, NADH-coupled assay. Format: biochemical, Escherichia coli. To be noted: for ATPase activity relative to wild type: % of wild-type activity.
Another series can be described thus: Sb. To be noted: 10 μM ArsA, 2 mM ATPγS, 2.5 mM MgCl2; Sb(III) per ArsA. The series is classed as binding, Escherichia coli. In outline:
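Purified ArsA buffer-exchanged into 50 mM MOPS-KOH pH 7.5. Incubated 1 h on ice with 2 mM ATPγS, 2.5 mM MgCl2 and a range of potassium antimonyl tartrate concentrations. Unbound metalloid removed on a spin gel-filtration column in the same buffer. Eluate diluted in 2% HNO3 and antimony measured by ICP-MS against an antimony standard. Binding expressed as a function of Sb(III) concentration.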

wild-type ArsA, sequence (P08690 whole entry): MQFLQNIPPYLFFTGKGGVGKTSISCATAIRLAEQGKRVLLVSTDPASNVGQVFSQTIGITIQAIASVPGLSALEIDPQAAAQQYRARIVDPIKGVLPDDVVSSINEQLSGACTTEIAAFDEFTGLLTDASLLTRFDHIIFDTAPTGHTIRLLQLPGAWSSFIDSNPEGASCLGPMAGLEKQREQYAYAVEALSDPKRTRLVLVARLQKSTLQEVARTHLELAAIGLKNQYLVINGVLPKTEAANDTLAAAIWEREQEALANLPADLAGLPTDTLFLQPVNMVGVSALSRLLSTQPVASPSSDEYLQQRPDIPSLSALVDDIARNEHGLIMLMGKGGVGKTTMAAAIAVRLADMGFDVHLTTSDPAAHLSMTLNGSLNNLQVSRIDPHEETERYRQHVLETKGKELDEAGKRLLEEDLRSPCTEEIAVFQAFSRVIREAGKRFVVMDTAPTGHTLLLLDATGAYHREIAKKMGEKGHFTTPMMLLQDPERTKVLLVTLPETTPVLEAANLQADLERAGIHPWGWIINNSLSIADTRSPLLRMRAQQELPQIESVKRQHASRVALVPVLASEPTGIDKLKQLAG

`[N-]=[N+]=Nc1nc2c(N)ncnc2n1[C@@H]1O[C@H](COP(=O)(O)OP(=O)(O)OP(=O)(O)O)[C@@H](O)[C@H]1O` [8-azido[γ-32P]ATP, 8-azidoadenosine 5'-[γ-32P]triphosphate]: the Kd on ThArsA [1] was found to be 50 µM; on K16Q ThArsA, 55 µM.
Turning to `Nc1ncnc2c1ncn2[C@@H]1O[C@H](COP(=O)(O)OP(=O)(O)OP(=O)(O)O)[C@@H](O)[C@H]1O` [ATP, adenosine 5'-triphosphate], the Km with ThArsA [2] and on wild-type ArsA was 170 µM in each case.
`O=[As][O-].[Na+]` [sodium arsenite]: the “sodium arsenite concentration in which cells could grow” value in the series with E. coli strain JM109 (cells expressing wild-type arsA and arsB genes) stood at 5 mM. Further, the “sodium arsenite concentration at which cells were sensitive” value in the series on E. coli strain JM109 (cells without an ars operon) worked out at 1 mM.

B1: K16Q ArsA: ArsA with signature Lys16 (A1 half) changed to glutamine (protein, UniProt P08690 1-583, looked up, variant K16Q)
Arsenical pump-driving ATPase: MQFLQNIPPYLFFTGQGGVGKTSISCATAIRLAEQGKRVLLVSTDPASNVGQVFSQTIGITIQAIASVPGLSALEIDPQAAAQQYRARIVDPIKGVLPDDVVSSINEQLSGACTTEIAAFDEFTGLLTDASLLTRFDHIIFDTAPTGHTIRLLQLPGAWSSFIDSNPEGASCLGPMAGLEKQREQYAYAVEALSDPKRTRLVLVARLQKSTLQEVARTHLELAAIGLKNQYLVINGVLPKTEAANDTLAAAIWEREQEALANLPADLAGLPTDTLFLQPVNMVGVSALSRLLSTQPVASPSSDEYLQQRPDIPSLSALVDDIARNEHGLIMLMGKGGVGKTTMAAAIAVRLADMGFDVHLTTSDPAAHLSMTLNGSLNNLQVSRIDPHEETERYRQHVLETKGKELDEAGKRLLEEDLRSPCTEEIAVFQAFSRVIREAGKRFVVMDTAPTGHTLLLLDATGAYHREIAKKMGEKGHFTTPMMLLQDPERTKVLLVTLPETTPVLEAANLQADLERAGIHPWGWIINNSLSIADTRSPLLRMRAQQELPQIESVKRQHASRVALVPVLASEPTGIDKLKQLAG
In the case of B1, the “ATPase activity relative to wild type” value was 70% in series [3] and “approximately 70%” in series [3] (listed as K16Q). In series [3] (read-out: concentration of antimonite [Sb(III)] required for half-maximal activation), the EC50 came out at 20 µM. In addition, the “reduction in the affinity of ATP” value in series [3] (versus wild type) came to 3 fold.

B2: C113A/C422A: ArsA derivative lacking the Sb(III)-binding residues Cys113 and Cys422 (protein, UniProt P08690 1-583, looked up, variant C113A C422A)
Arsenical pump-driving ATPase: MQFLQNIPPYLFFTGKGGVGKTSISCATAIRLAEQGKRVLLVSTDPASNVGQVFSQTIGITIQAIASVPGLSALEIDPQAAAQQYRARIVDPIKGVLPDDVVSSINEQLSGAATTEIAAFDEFTGLLTDASLLTRFDHIIFDTAPTGHTIRLLQLPGAWSSFIDSNPEGASCLGPMAGLEKQREQYAYAVEALSDPKRTRLVLVARLQKSTLQEVARTHLELAAIGLKNQYLVINGVLPKTEAANDTLAAAIWEREQEALANLPADLAGLPTDTLFLQPVNMVGVSALSRLLSTQPVASPSSDEYLQQRPDIPSLSALVDDIARNEHGLIMLMGKGGVGKTTMAAAIAVRLADMGFDVHLTTSDPAAHLSMTLNGSLNNLQVSRIDPHEETERYRQHVLETKGKELDEAGKRLLEEDLRSPATEEIAVFQAFSRVIREAGKRFVVMDTAPTGHTLLLLDATGAYHREIAKKMGEKGHFTTPMMLLQDPERTKVLLVTLPETTPVLEAANLQADLERAGIHPWGWIINNSLSIADTRSPLLRMRAQQELPQIESVKRQHASRVALVPVLASEPTGIDKLKQLAG
On to B2, for which, in “Sb”, the “stoichiometry of Sb(III) binding” value is “only background levels”.

B3: K335Q ArsA: ArsA with signature Lys335 (A2 half) changed to glutamine (protein, UniProt P08690 1-583, looked up, variant K335Q)
Arsenical pump-driving ATPase: MQFLQNIPPYLFFTGKGGVGKTSISCATAIRLAEQGKRVLLVSTDPASNVGQVFSQTIGITIQAIASVPGLSALEIDPQAAAQQYRARIVDPIKGVLPDDVVSSINEQLSGACTTEIAAFDEFTGLLTDASLLTRFDHIIFDTAPTGHTIRLLQLPGAWSSFIDSNPEGASCLGPMAGLEKQREQYAYAVEALSDPKRTRLVLVARLQKSTLQEVARTHLELAAIGLKNQYLVINGVLPKTEAANDTLAAAIWEREQEALANLPADLAGLPTDTLFLQPVNMVGVSALSRLLSTQPVASPSSDEYLQQRPDIPSLSALVDDIARNEHGLIMLMGQGGVGKTTMAAAIAVRLADMGFDVHLTTSDPAAHLSMTLNGSLNNLQVSRIDPHEETERYRQHVLETKGKELDEAGKRLLEEDLRSPCTEEIAVFQAFSRVIREAGKRFVVMDTAPTGHTLLLLDATGAYHREIAKKMGEKGHFTTPMMLLQDPERTKVLLVTLPETTPVLEAANLQADLERAGIHPWGWIINNSLSIADTRSPLLRMRAQQELPQIESVKRQHASRVALVPVLASEPTGIDKLKQLAG
B3: the “ATPase activity (in words)” value in series [3] (purified protein) is “inactive”.
